OX1R antag-1: blocks the human orexin 1 receptor; O43613; inhibition, % at 5 µM; AID 434989; CHO/OX1R cells, Fluo-8 calcium fluorescence, orexin A; 330,000 compounds, 0.43% hits;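 active = inhibition above its plate's threshold, mean inhibition of all tested compounds on the plate plus 3 SD, cut at about 37% in these data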
Target sequence (O43613 whole entry, looked up): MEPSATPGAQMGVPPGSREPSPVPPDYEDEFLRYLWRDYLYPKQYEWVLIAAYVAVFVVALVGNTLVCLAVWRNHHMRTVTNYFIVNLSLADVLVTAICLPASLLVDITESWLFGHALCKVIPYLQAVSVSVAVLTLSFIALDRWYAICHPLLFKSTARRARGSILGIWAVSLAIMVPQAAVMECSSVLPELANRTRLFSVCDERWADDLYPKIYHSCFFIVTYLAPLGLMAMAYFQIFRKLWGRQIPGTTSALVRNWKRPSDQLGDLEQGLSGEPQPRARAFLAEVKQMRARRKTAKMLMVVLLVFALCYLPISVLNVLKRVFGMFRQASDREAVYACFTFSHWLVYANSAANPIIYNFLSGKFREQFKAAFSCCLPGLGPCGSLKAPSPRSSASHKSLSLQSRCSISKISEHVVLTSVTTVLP
V1aR counter: V1a receptor agonism, counter-screen for OXTR agonists; P37288; CHO-V1R cells, Fluo-8 calcium fluorescence, agonist mode; 0% DMSO, 100% 3 nM vasopressin; activation, % at 3 µM; 320,000 compounds, 0.25% hits; AID 2797;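 active = activation above the mean activation of all tested compounds plus 3 SD, per screening run, cut at about 20% in these data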;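 also: signal is peak over basal fluorescence ratio across a 100 second FLIPR read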
CHO parental Ca: signal in parental CHO cells, OX1R antagonist counter-screen. parental CHO-K1, ATP-induced calcium, Fluo-8 fluorescence. AID 463079. inhibition, % at 5.6 µM. 330,000 compounds, 0.63% hits;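 active = inhibition above that plate's mean sample inhibition plus 3 SD, cut at about 26% in these data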
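Test system: untransfected parental CHO cell line; also added: ATP stimulus; dosing: 5.6 µM, single dose; signal: calcium-sensitive Fluo-8 fluorescence; measure: percent inhibition of ATP-evoked calcium rise, normalized to controls; benchmarks: low control ATP plus DMSO, high control DMSO only; replication: one well per compound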
OXTR ag: human OXTR agonism; CHO-OTR cells, Fluo-8 calcium fluorescence; normalized: DMSO 0%, oxytocin 100%; activation, % at 3 µM; 320,000 compounds, 0.32% hits; AID 2435;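 active = activation above the mean of all tested compounds plus 3 SD, cutoff set per screening run, cut at about 20% in these data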;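 also: peak over basal fluorescence ratio from a 100 s FLIPR kinetic read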
OXTR potentiator: potentiators of human oxytocin receptor; CHO-OTR cells, Fluo-8 calcium fluorescence, potentiator mode; 0% = oxytocin EC15, 100% = EC100; P30559; AID 2445; activation, % at 3 µM; 320,000 compounds, 0.061% hits;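 active = activation above that plate's cutoff, the mean activation of tested compounds plus 3 SD, cut at about 6.6% in these data, passing the limit was not always enough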
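test system = CHO-OTR cells, human receptor | compound = single-point 3.0 µM | schedule = 6 min compound pre-incubation at room temperature, 100 s kinetic read | signal = Fluo-8 no-wash calcium dye fluorescence, excitation 470-495 nm, emission 515-575 nm | repeats = single well per compound, singlicate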
OX1R antag-2: OX1R (human) antagonism; O43613; OX1R-expressing cells, FRET antagonist read-out; inhibition, % at 6.6 µM; 330,000 compounds, 1.8% hits; AID 485270; in the data active = inhibition mostly above about 38%, no sharp cut-off; inactive = mostly below about 40%
A number is an active result; – = inactive; · = no result given. In the library only some 2.7% were active in any assay of this set; here they are far more common.

SMILES	OX1R antag-1	V1aR counter	CHO parental Ca	OXTR ag	OXTR potentiator	OX1R antag-2
O=C1C(Cl)=C(N2CCOCC2)C(=O)N1c1cccc(Cl)c1	–	–	–	–	–	–
CCc1nc2c(c(=O)c3ccccc3n2C)c(=O)n1C1CCCCCC1	–	87.9	–	47.4	–	–
C[C@H](CO)N1C[C@H](C)[C@H](CN(C)S(=O)(=O)c2ccccc2)Oc2c(NS(C)(=O)=O)cccc2C1=O	–	–	–	–	–	–
CCOC(=O)CN(C(=O)COc1nc(-c2ccccc2)cc(C)c1C#N)c1ccccc1C	–	–	–	–	–	–
Cc1cc(-c2nnc(CCC(=O)N3CCN(Cc4cccnc4)CC3)o2)c(C)o1	–	–	–	–	–	–
CCCOC(=O)c1ccc(OCC(O)CN2C(=O)NC(C)(C)C2=O)cc1 (configuration not stated)	–	–	99	–	–	–
CCOc1ccc(NS(=O)(=O)c2ccc(C(=O)NCC(c3ccco3)N3CCCC3)cc2)cc1 (configuration not stated)	–	23	–	35	–	–
COc1ccc(CC(=O)NC(=S)Nc2ccc(S(N)(=O)=O)cc2)cc1	–	24	–	25	–	–
Cn1c(SCc2cccc([N+](=O)[O-])c2)nc2ccccc2c1=O	68	–	36	–	–	54
O=C(Nc1cnn(Cc2ccc(Cl)cc2)c1)c1ccc([N+](=O)[O-])cc1	–	–	64.2	–	–	–
Cc1ccc(S(=O)(=O)/N=C(/Nc2ccc([N+](=O)[O-])cc2)c2ccccc2)cc1	–	–	–	–	–	–
CCOC(=O)N1CCN(S(=O)(=O)c2ccc(C)c(C)c2C)CC1	–	–	–	–	–	–
COc1ccc(O)c(CNn2c(-c3ccc(Br)cc3)nc3ccccc3c2=O)c1	–	–	–	–	–	44
Cc1ccc(NC(=S)N2CCCCC2CO)cc1C (configuration not stated)	–	–	–	–	–	–
COc1ccc(C(CNC(=O)c2ccc(-c3cccc(C(F)(F)F)c3)o2)N2CCOCC2)cc1 (configuration not stated)	–	–	–	–	–	–
Cc1ccc(NC(=O)COc2ccccc2C(N)=O)cc1S(=O)(=O)N1CCCCCC1	53	–	–	–	–	–
O=c1oc2ccccc2c2c1ccc1ccccc12	–	·	–	·	·	–
CN(C)c1ccc(Nc2ccc([N+](=O)[O-])cn2)cc1	–	–	–	–	–	43
COc1ccc(NS(=O)(=O)c2ccc(O)c(NS(=O)(=O)c3ccc(NC(C)=O)cc3)c2)cc1	–	–	–	–	–	–
COc1ccc(CCn2c(=N)c(C(=O)NCC3CCCO3)cc3c(=O)n4ccccc4nc32)cc1 (configuration not stated)	–	–	–	–	–	58
CN1CCc2c1nc1ccccc1c2N=C1CCCN1Cc1ccccc1	–	–	–	–	–	–
COc1ccc(N2CCN(C(=O)c3ccc(NS(=O)(=O)c4ccc(F)c(F)c4)cc3)CC2)cc1	–	–	40	–	–	–
Cc1csc2nc(COC(=O)c3ccc(Cl)c([N+](=O)[O-])c3)cc(=O)n12	–	–	–	–	–	–
Cc1ccc(C(=O)NC(C)c2nc3ccccc3n2CC(=O)Nc2c(C)cc(C)cc2C)cc1 (configuration not stated)	–	–	–	–	–	–
COc1cccc(N2CCN(c3ncnc4c3[nH]c3ccc(F)cc34)CC2C)c1 (configuration not stated)	99	–	96	–	–	86
SMILES	OX1R antag-1	V1aR counter	CHO parental Ca	OXTR ag	OXTR potentiator	OX1R antag-2
Cc1cccc(C(=O)NC(=S)NNC(=O)c2ccccc2Cl)c1	–	49.5	–	71.5	–	–
CCn1c(Cn2nnc(-c3ccccc3)n2)nnc1SCC(=O)Nc1cccc(C)c1C	–	–	–	–	–	77
CCC(CC)=NNc1ccc([N+](=O)[O-])cc1[N+](=O)[O-]	–	–	–	–	–	–
Cc1cc(C)cc(-n2ncc3c2CCCC3NC(=O)c2ccccc2N2CCOCC2)c1 (configuration not stated)	–	–	–	–	–	–
CCOc1cc(CNc2ccc3[nH]c(=O)[nH]c3c2)ccc1OCC(=O)NC(C)(C)C	–	–	–	–	–	–
CC(C)(C)NC(=O)CSc1nc2ccc(NC(=O)CSc3nnnn3Cc3ccccc3)cc2s1	–	–	37	–	–	–
CCn1c(Cc2cccc3ccccc23)nnc1SCC(=O)Nc1nccs1	–	–	–	–	–	71
O=C(NNC(=O)c1ccccc1O)c1ccc(-c2ccc([N+](=O)[O-])cc2)o1	–	–	–	–	–	55
O=C(Nc1cccc2c1CCCC2)c1ccccc1Br	–	–	44	–	–	–
CCC(CO)[n+]1c(C)cc(/C=C2\Sc3ccccc3N2Cc2ccccc2)cc1C (configuration not stated)	–	–	41	–	–	–
CCOc1ccc(NC(=O)CN2C(=O)NC(CCc3ccccc3)C2=O)cc1OCC (configuration not stated)	–	–	–	–	–	–
CN1CCN(C(=O)c2ccc3c(c2)S(=O)(=O)c2ccccc2C3=O)CC1	–	–	–	–	–	76
O=C(CSc1cccc[n+]1[O-])c1cc2ccccc2o1	–	–	–	–	–	72
O=C1CC(c2ccccc2)CC(=O)N1c1ccc(C(F)(F)F)cc1	–	–	–	–	–	–
Cc1ccc(NS(=O)(=O)c2ccc(C(=O)NCC(c3ccco3)N(C)C)cc2)cc1 (configuration not stated)	–	26	–	27	–	–
O=[N+]([O-])c1cc(Oc2cccnc2)cc([N+](=O)[O-])c1	–	–	–	–	–	75
Cc1ccc2c(c1)COc1c3ccc(C(=O)N[C@@H](CO)C(C)C)cc3nn1-2	–	–	–	–	–	–
CC(=O)c1ccc(OCc2ccc(C(=O)c3ccccc3)cc2)cc1	–	–	49	–	–	–
CCOc1cc(N2CCOCC2)c(OCC)cc1NCC(=O)N1CCN(Cc2ccccc2)CC1	–	–	–	–	–	–
Cc1ccc(-n2nnnc2CNC(=O)c2ccc([N+](=O)[O-])o2)cc1C	–	–	–	–	–	–
Cc1cccc(N2CCN(CC(=O)Nc3ccc(S(=O)(=O)N4CCOCC4)cc3)CC2)c1C	–	–	55	–	–	–
CC(=O)Nc1cc(O)cc(O)c1	–	–	–	–	–	–
CC(=O)OC[C@]12CC[C@H]3[C@@](C)(CC[C@H]4C(C)(C)CCC[C@]34C)[C@@H]1C[C@H](C1=CC(=O)O[C@H]1OC(C)=O)O2	51	–	46	–	–	–
Cc1cc(C)n2nc(C(=O)OCC(=O)N(CC(C)C)C3CCS(=O)(=O)C3)nc2n1 (configuration not stated)	–	–	–	–	–	–
